The target of assay [1] is Cyclin-dependent kinase 14 (Homo sapiens, UniProt O94921). The assay is described as follows: Inhibition of FLAG-tagged CDK14 (unknown origin) expressed in human HEK293 cells assessed as blocking of CDK14 pulldown incubated for 4 hrs by biotinylated JNK-IN- based pull down assay. A digest of the protocol: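 Cells were treated with compound at various doses for 4 h and then lysed. Lysates were incubated with biotinylated JNK-IN-7 and captured on streptavidin-coated beads. CDK14 capture was detected by western blot.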
Sequence of Cyclin-dependent kinase 14 (O94921 whole entry): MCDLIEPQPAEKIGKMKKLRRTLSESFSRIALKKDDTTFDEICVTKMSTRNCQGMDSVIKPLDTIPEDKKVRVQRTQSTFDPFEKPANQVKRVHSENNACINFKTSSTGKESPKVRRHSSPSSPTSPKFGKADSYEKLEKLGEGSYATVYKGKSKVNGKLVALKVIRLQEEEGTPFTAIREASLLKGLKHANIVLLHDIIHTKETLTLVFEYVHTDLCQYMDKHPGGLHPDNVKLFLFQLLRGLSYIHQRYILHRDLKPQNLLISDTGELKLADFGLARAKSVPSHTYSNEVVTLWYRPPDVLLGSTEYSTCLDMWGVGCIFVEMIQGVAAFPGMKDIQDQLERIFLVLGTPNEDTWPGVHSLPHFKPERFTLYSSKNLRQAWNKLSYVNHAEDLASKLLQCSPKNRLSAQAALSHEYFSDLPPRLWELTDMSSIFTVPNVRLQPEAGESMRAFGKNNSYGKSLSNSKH

Assay [2] has as its target Cyclin-dependent kinase 14/Cyclin-Y (Homo sapiens, UniProt O94921+Q8ND76). In words: Inhibition of recombinant GST-tagged human full length CDK14/cyclin Y (2 to end residues) preincubated for 30 mins by Lantha screen eu binding assay. In outline: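 CDK14 binding was measured in a LanthaScreen binding assay. IC50 is the average of three replicates, reported ± standard error.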

The results in this text go back to BindingDB's records for doi:10.1016/j.bmcl.2019.05.024 (Harvard Medical School, 2019).

Sequence of Cyclin-dependent kinase 14/Cyclin-Y (O94921 whole entry): as above
Sequence of Cyclin-dependent kinase 14/Cyclin-Y (Q8ND76 2-341 limits assumed): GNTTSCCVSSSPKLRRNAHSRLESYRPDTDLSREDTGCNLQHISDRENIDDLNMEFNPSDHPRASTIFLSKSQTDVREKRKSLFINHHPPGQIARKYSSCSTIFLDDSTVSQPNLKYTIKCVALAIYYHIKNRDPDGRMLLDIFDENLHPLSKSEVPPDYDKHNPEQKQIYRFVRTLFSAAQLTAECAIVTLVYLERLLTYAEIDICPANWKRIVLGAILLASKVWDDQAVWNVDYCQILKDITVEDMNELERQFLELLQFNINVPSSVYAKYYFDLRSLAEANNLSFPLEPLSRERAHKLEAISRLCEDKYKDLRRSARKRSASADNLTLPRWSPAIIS

With `C=CC(=O)Nc1cccc(C(=O)N2CCC(NC(=O)c3n[nH]cc3NC(=O)c3c(Cl)cccc3Cl)CC2)c1`, the 50% inhibitory concentration (IC50) in assay [1] stood at 0.5 µM.

Regarding `CN(C)CC=CC(=O)Nc1cccc(C(=O)Nc2ccc(NC(=O)c3n[nH]cc3NC(=O)c3c(Cl)cccc3Cl)cc2)c1`, in assay [2], the IC50 is 0.017 µM.

Broadly, the IC50 is the concentration needed to halve the response being measured.
